Cneo AK release – Cryptococcus neoformans lysis via adenylate kinase release. 360,000 tested, 0.2% active. C. neoformans lysis, adenylate kinase release luminescence, 4 h; normalised: neutral wells 0, clomiphene wells 100. lysis activity, % at 15 µM. AID 651654;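 active = mean lysis activity across replicates of at least 80%, whatever share of replicates individually reach that level; inactive = mean lysis activity below 80%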
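Test system: log-phase Cryptococcus neoformans yeast cells; Quantity: yeast cell density of 5 × 10^6 cells/mL; Buffer or medium: YPD; Doses: single compound concentration per well; Timing: 4 h at 37 °C static, read 1 h later; Measured by: AK luminescence; Read-out basis: lysis from increased AK signal; Control set: Clomiphene as positive control.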
E-selectin induc – E-selectin induction on HUVECs. P16581. HUVEC E-selectin immunofluorescence imaging; normalized: neutral wells 0, TNF-alpha wells 100. AID 686992. activation, % at 7.58 µM. 260,000 tested, 0.37% active;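 active = mean E-selectin-positive cell signal at least 10% of the positive control, reached in at least 60% of replicates, without over 20% cell loss; inconclusive = no rule given, readout overlaps actives, possibly toxicity-flagged; inactive = the rest, including those meeting only one limit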
Target sequence (P16581 whole entry, looked up): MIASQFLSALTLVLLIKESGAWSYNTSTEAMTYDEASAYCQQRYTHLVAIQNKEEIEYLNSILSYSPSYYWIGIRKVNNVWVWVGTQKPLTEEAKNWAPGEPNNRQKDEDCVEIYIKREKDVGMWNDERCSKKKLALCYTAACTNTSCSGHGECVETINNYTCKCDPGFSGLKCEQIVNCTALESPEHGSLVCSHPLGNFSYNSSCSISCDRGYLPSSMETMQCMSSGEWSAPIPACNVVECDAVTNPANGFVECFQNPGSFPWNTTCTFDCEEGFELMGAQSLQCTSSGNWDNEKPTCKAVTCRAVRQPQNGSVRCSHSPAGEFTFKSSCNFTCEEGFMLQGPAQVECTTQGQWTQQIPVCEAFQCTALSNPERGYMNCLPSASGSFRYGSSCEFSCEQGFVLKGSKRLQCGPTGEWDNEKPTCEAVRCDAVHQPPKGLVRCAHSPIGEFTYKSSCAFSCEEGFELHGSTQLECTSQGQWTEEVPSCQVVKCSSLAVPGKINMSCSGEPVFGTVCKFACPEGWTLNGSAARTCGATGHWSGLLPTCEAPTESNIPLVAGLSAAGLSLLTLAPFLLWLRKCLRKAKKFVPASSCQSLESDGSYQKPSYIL
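assay system = HUVEC, human umbilical vein endothelial cells | input = 3,000 HUVEC seeded per well | medium = EGM-2 growth medium on 0.1% gelatin-coated wells | dosing = one compound dose added by pin transfer | signal = immunofluorescence imaging | read-out basis = % PE-positive cells | control set = TNF-alpha, DMSO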
miR122 inh – miR-122 inhibition in Huh7 cells. 340,000 tested, 0.3% active. Huh7 miR-122 Renilla luciferase sensor, 48 h; neutral wells = 0, positive control = 100. activation (reporter increase), % at 12.5 µM. AID 602342;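 active = mean replicate activation score at least 90 and every replicate individually at or above 90; inconclusive = only one of the two criteria met; inactive = neither criterion met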;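 also: higher luciferase means less miR-122 activity so hits act as miR-122 inhibitors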
DENV2 CPE rescue – inhibitors of DENV2 cytopathic effect | DENV2-infected cells, cytopathic effect rescue, plate reader | CPE inhibition, % at 9.99 µM | 350,000 tested, 1.7% active | AID 651640; in the data active = CPE inhibition above about 20%, passing the limit was not always enough; inconclusive = no clear call, values can overlap the other calls; tested in BHK-21 cells;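 also: 0% = median of neutral control wells and 100% = median of positive control wells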
Ecoli rRNA inh – inhibits bacterial ribosomal RNA function over humanized ribosomes. E. coli WT GFP vs humanized-ribosome RFP mutants, fluorescence, 24 h; stronger effect = lower value; DMSO median 0, no signal -100. GFP signal change (wild-type ribosome), % (no concentration beside the values). 350,000 tested, 1.6% active;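 active = significant combined selectivity score with lowered wild-type GFP, culture density cut under 30%, mutant RFP and density less affected; inactive = any of these conditions unmet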
An asterisk follows results filed as active; [ ] = another dose, or the depositor's remark. An excerpt weighted towards active compounds, which were near 3.1% of everything screened.

For CCCNC(=O)Nc1ccc2c(c1)C(=O)N(C)C[C@H](OC)[C@@H](C)CN(CC1CCCC1)[C@@H](C)CO2 the results were E-selectin induc -0.2, miR122 inh 7.9[16.7 µM] and Ecoli rRNA inh -3.0.
O=C(NNc1nc2ccccc2s1)c1ccccc1F was read as Cneo AK release 6.5, miR122 inh 5.4, DENV2 CPE rescue -0.2 and Ecoli rRNA inh -41.3*.
COCCCNC(=O)c1ccc2c(=O)n(Cc3ccc(Cl)cc3)c(=S)[nH]c2c1 was read as Cneo AK release -0.2, E-selectin induc 48.6*, DENV2 CPE rescue 7.7 and Ecoli rRNA inh 2.4.
For Cc1nc2sc(C(c3ccco3)N3CCN(c4ccccc4)CC3)c(O)n2n1 (centres undefined) the results were Cneo AK release 0.4, E-selectin induc 0.3, DENV2 CPE rescue -0.8 and Ecoli rRNA inh 12.3.
`CO[C@H]1CN(C)C(=O)c2ccc(NC(=O)c3ccccc3F)cc2OC[C@@H](C)NC[C@@H]1C` gave Cneo AK release 0.2, E-selectin induc 0.0, miR122 inh 2.3[16.7 µM], DENV2 CPE rescue -4.0 and Ecoli rRNA inh -0.2.
For CO[C@H]1CN(C)C(=O)c2cc(NC(C)=O)ccc2OC[C@H](C)N(CC2CCCCC2)C[C@@H]1C the results were Cneo AK release -0.1, E-selectin induc 0.0, miR122 inh -1.6[16.7 µM] and Ecoli rRNA inh 3.3.
C[C@H]1CCCCO[C@@H](CN(C)C(=O)Nc2ccc(F)cc2)[C@@H](C)CN([C@@H](C)CO)C(=O)c2cc(NS(=O)(=O)c3cccs3)ccc2O1 was read as Cneo AK release 12.6, E-selectin induc 0.0, miR122 inh 17.4[16.7 µM], DENV2 CPE rescue 19.1 and Ecoli rRNA inh -0.6.
COc1cccc(NC(=O)CN(C)C(=O)CCCc2c[nH]c3ccccc23)c1 was read as Cneo AK release -2.3, E-selectin induc -0.1, miR122 inh 5.5, DENV2 CPE rescue -3.8 and Ecoli rRNA inh -12.7.
COc1ccc(OC)c(NC(=O)CN=[N+]=[N-])c1 was read as Cneo AK release 0.3 and DENV2 CPE rescue -9.1.
CCc1cc(C(=O)c2ccc(OC)cc2)c(NC(=O)CCC(=O)O)s1 was read as Cneo AK release 0.1, E-selectin induc -0.1, miR122 inh -0.7, DENV2 CPE rescue -2.1 and Ecoli rRNA inh -41.8*.
O=C(Nc1ccc2c(c1)OCCO2)c1cc(-c2ccccc2)nc2ccccc12 was read as Cneo AK release 1.0 and miR122 inh -7.8.
Screening COc1ccc(C)cc1NC(=O)c1nn(C)c(C(=O)Nc2cc(C)ccc2OC)c1[N+](=O)[O-] returned Cneo AK release 11.3, miR122 inh -3.6, DENV2 CPE rescue -0.6 and Ecoli rRNA inh 14.2.
For O=C(C[C@H]1CC[C@@H](NC(=O)c2ccccc2)[C@@H](CO)O1)NCCc1ccncc1 the results were Cneo AK release -0.9, E-selectin induc -0.3, DENV2 CPE rescue -0.3 and Ecoli rRNA inh 1.7.
For COc1ccc(CNC(=O)C[C@H]2CC[C@H]3[C@@H](COc4ccc(NC(=O)C5CC5)cc4C(=O)N3C)O2)cc1 the results were Cneo AK release 91.3*, E-selectin induc 0.0, miR122 inh 6.7[16.7 µM], DENV2 CPE rescue 1.4 and Ecoli rRNA inh -0.3.
For Cc1ccn2cc(-c3cccc(S(=O)(=O)N4CCCC4)c3)nc2c1 the results were Cneo AK release -3.2, miR122 inh -6.3, DENV2 CPE rescue 2.0 and Ecoli rRNA inh -24.9*.
`COCCNC(=O)[C@@H]1[C@@H](CO)[C@@H]2Cn3c(ccc(C4=CCCCC4)c3=O)[C@H]1N2C(=O)C1CCC1` gave Cneo AK release -1.2, E-selectin induc -0.2, miR122 inh 3.5[16.7 µM], DENV2 CPE rescue -1.1 and Ecoli rRNA inh -2.1.
For Cc1cccc(NC(=S)NC2CC3C=CC2C3)c1 (centres undefined) the results were Cneo AK release 19.2, E-selectin induc 0.5, miR122 inh 27.6, DENV2 CPE rescue -2.0 and Ecoli rRNA inh -21.0*.
For COc1cc(/C=C/C(=O)OCC(=O)NC(C)c2ccccc2)cc(OC)c1OC (centres undefined) the results were Cneo AK release -1.5, E-selectin induc -0.1, miR122 inh -5.1, DENV2 CPE rescue -3.3 and Ecoli rRNA inh -13.3*.
`C[C@@H]1CN([C@@H](C)CO)C(=O)c2cc(NC(=O)Cn3cnnn3)ccc2O[C@@H]1CN(C)Cc1ccc(C(=O)Nc2ccccc2N)cc1` gave Cneo AK release 2.6, E-selectin induc -0.1, miR122 inh -4.5[16.7 µM], DENV2 CPE rescue 6.9 and Ecoli rRNA inh -0.5.
For CCC(C)NCCOCCOc1ccc(Cl)c(C)c1C (centres undefined) the results were E-selectin induc -1.7.
For COCC(=O)Nc1ccc2c(c1)C(=O)N(C)C[C@H](OC)[C@@H](C)CN(C(=O)COC)[C@@H](C)CO2 the results were Cneo AK release 41.6, E-selectin induc 0.0, miR122 inh 0.8[16.7 µM], DENV2 CPE rescue -6.0 and Ecoli rRNA inh 2.1.
For CNC[C@@H]1Oc2ccc(NC(=O)NC(C)C)cc2C(=O)N([C@H](C)CO)C[C@@H]1C the results were Cneo AK release -31.7, E-selectin induc -3.3, miR122 inh -1.4[16.7 µM], DENV2 CPE rescue -5.2 and Ecoli rRNA inh 4.0.
Screening C[C@@H]1CCCCO[C@H](CN(C)Cc2ccc(Cl)c(Cl)c2)[C@@H](C)CN([C@@H](C)CO)C(=O)c2cc(NS(=O)(=O)c3ccccc3)ccc2O1 returned Cneo AK release -2.2, miR122 inh -14.0[16.7 µM] and DENV2 CPE rescue 24.2*.
Screening Cc1ccc(S(=O)(=O)N(C)C[C@@H]2OCCCC[C@@H](C)Oc3ccc(NS(C)(=O)=O)cc3C(=O)N([C@@H](C)CO)C[C@H]2C)cc1 returned Cneo AK release -2.1, E-selectin induc -0.3, miR122 inh -0.1[16.7 µM], DENV2 CPE rescue 36.0* and Ecoli rRNA inh -1.3.
Cc1ccc(S(=O)(=O)N(C)C[C@H]2Oc3ccc(NC(=O)Nc4c(C)noc4C)cc3CC(=O)N([C@H](C)CO)C[C@@H]2C)cc1 was read as Cneo AK release -4.2, E-selectin induc -0.3, miR122 inh -1.5[16.7 µM], DENV2 CPE rescue 5.5 and Ecoli rRNA inh 0.8.
CNC[C@@H]1Oc2c(NS(=O)(=O)c3ccc(F)cc3)cccc2C(=O)N([C@H](C)CO)C[C@H]1C was read as Cneo AK release 8.1, miR122 inh 8.4[16.7 µM], DENV2 CPE rescue 21.2* and Ecoli rRNA inh -0.1.
`C[C@@H]1CN([C@H](C)CO)C(=O)c2cccc(NC(=O)Nc3ccccc3)c2O[C@@H]1CN(C)S(=O)(=O)c1ccccc1` gave Cneo AK release 1.5, E-selectin induc 255.2*, miR122 inh -1.9[16.7 µM], DENV2 CPE rescue -4.8 and Ecoli rRNA inh 1.8.
Screening C[C@@H]1CCCCO[C@H](CN(C)Cc2ccccc2)[C@@H](C)CN([C@H](C)CO)C(=O)c2cc(NS(=O)(=O)c3cccs3)ccc2O1 returned Cneo AK release -1.9, miR122 inh 10.8[16.7 µM], DENV2 CPE rescue -6.4 and Ecoli rRNA inh 0.9.
`C[C@H]1CN([C@@H](C)CO)C(=O)c2cccc(NS(=O)(=O)c3ccccc3)c2O[C@H]1CN(C)Cc1ccc(C(F)(F)F)cc1` gave Cneo AK release -2.0, E-selectin induc 1.4, miR122 inh 40.5[16.7 µM], DENV2 CPE rescue 78.0* and Ecoli rRNA inh -4.1.
`O=S(=O)(NCC1CCCO1)c1ccc(Cl)c(C(F)(F)F)c1` (centres undefined) gave Cneo AK release -1.5 and miR122 inh 154.5*.
